For orientation: IC50 means the concentration needed to halve the response being measured. A low value points to greater potency in that assay.

One test concerns ZR-75-1 cells. Description: Growth rate inhibition. As to conditions: ZR-75-1, 72-hour treatment. It counts as cell-based.
The test system of test [1] is pPRAS40, pGSK3β, pS6 in T47D cells. Description: Immunoblot of downstream AKT signaling in T47D cells. Type of test: cell-based. The following applies: 24 hours.
Test [2] concerns pPRAS40 in T47D and MDA-MB-468 cells. In words: Time course and washout immunoblots of pPRAS40. As to conditions: for pPRAS40 levels over time: 250 nM, T47D and MDA-MB-468, continuous treatment; for pPRAS40 levels after washout: 12 hours treatment with 250 nM, then washout. Type of test: cell-based. In general terms: Immunoblotting shows a protein as a band on a membrane.
The target in the next test is AKT1 (Homo sapiens, UniProt P31749). Description: Z'-LYTE FRET-based kinase inhibition assay, AKT1. Type of test: biochemical.
The next test deals with AKT2 (Homo sapiens, UniProt P31751). Description: Z'-LYTE FRET-based kinase inhibition assay, AKT2. It counts as biochemical.
The target in another test is AKT3 (Homo sapiens, UniProt Q9Y243). In words: Z'-LYTE FRET-based kinase inhibition assay, AKT3. It counts as biochemical.
The target in another test is RET (V804M) (Homo sapiens, UniProt P07949, V804M). In words: LanthaScreen assay, RET. It counts as biochemical. Background: Time-resolved FRET reads energy transfer from a long-lived donor to a nearby acceptor.
The target in test [3] is T1, S6K1 (Homo sapiens, UniProt P23443). Description: Z'-LYTE kinase assay, S6K1. Type of test: biochemical.
Another test has as its target PKG1 (Homo sapiens, UniProt Q13976). In words: Z'-LYTE kinase assay, PKG1. Type of test: biochemical.
The subject of test [4] is AKT1, AKT2, AKT3 in MDA-MB-468 cells. In words: Immunoblot of AKT isoform degradation in MDA-MB-468 cells. It counts as cell-based.
Test [5] deals with AKT isoforms in T47D cells. In words: Immunoblot of AKT degradation in T47D cells. The following applies: 24-hour treatment, 250 nM. It counts as cell-based.
Test [6] has as its system AKT in T47D and MDA-MB-468 cells. Description: Time course and washout immunoblots of AKT levels. Type of test: cell-based.
In another test the test system is MOLT4 cells proteome. In words: TMT quantitative mass spectrometry proteomics in MOLT4 cells. Type of test: cell-based, human. As to conditions: MOLT4, 250 nM, 4 hours, vs DMSO.
Test [7] concerns the target T1, S6K1. Description: Immunoblot of S6K1 degradation. It counts as cell-based.
In test [8] the test system is Ikaros (IKZF1) and Aiolos (IKZF3). Description: Immunoblot of Ikaros and Aiolos degradation. The following applies: 24 hours of drug treatment. Type of test: cell-based. In outline: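 Cells were seeded at 250,000/mL (T47D at 200,000/mL) in RPMI or DMEM with 10% serum, left overnight, then given test compound. They were lysed 15 min in RIPA (pH 7.5) with 0.1% SDS, phosphatase and protease inhibitors, cleared at 14,000 rpm for 10 min at 4°C, and protein-normalized. Lysates went through SDS-PAGE and nitrocellulose transfer, milk block, primary antibodies at 4°C overnight, and fluorescent secondaries 1 h RT. Imaging was on a LI-COR Odyssey.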

The subject of test [9] is MDA-MB-468 and HCC1937 cells. Description: Growth rate inhibition. It counts as cell-based. The following applies: MDA-MB-468 and HCC1937, 72-hour treatment.
For test [10], the system named is ZR-75-1, T47D, LNCaP, and MCF-7 cells. In words: Growth rate inhibition. It counts as cell-based. The following applies: 72-hour treatment, Figures 3A-D.

T1 sequence (P23443 whole entry): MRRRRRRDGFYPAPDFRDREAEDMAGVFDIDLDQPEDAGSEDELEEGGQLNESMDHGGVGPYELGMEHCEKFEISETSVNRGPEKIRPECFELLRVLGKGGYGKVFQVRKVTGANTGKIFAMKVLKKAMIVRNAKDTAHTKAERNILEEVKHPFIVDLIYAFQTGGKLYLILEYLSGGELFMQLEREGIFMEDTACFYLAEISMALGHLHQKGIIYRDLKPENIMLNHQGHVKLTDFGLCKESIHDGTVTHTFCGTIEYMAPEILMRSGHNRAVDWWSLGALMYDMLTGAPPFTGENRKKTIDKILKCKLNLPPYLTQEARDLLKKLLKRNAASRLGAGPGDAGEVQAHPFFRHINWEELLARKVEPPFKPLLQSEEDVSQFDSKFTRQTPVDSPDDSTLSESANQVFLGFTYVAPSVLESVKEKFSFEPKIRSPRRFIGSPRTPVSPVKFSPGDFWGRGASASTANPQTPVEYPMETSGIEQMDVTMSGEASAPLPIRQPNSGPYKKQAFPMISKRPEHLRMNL
Sequence of PKG1 (Q13976 whole entry, canonical isoform): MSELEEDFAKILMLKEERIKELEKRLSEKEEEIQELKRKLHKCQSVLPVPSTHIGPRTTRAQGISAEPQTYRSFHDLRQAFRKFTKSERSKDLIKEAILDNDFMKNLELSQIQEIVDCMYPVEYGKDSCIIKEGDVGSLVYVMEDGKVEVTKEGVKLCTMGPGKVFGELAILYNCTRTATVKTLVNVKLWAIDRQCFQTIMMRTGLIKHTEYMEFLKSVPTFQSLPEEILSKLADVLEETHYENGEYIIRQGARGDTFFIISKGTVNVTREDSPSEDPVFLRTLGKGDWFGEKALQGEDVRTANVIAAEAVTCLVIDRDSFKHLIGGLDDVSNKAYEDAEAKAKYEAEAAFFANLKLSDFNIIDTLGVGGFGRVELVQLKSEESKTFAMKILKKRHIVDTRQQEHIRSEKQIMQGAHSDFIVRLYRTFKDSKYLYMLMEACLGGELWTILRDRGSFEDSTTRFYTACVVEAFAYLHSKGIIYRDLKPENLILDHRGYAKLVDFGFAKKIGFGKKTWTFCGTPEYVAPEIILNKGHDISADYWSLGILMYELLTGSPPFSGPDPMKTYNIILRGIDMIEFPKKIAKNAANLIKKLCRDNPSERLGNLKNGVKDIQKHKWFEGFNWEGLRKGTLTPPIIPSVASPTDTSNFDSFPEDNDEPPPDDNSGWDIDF
Sequence of RET (V804M) (P07949 29-1114 V804M): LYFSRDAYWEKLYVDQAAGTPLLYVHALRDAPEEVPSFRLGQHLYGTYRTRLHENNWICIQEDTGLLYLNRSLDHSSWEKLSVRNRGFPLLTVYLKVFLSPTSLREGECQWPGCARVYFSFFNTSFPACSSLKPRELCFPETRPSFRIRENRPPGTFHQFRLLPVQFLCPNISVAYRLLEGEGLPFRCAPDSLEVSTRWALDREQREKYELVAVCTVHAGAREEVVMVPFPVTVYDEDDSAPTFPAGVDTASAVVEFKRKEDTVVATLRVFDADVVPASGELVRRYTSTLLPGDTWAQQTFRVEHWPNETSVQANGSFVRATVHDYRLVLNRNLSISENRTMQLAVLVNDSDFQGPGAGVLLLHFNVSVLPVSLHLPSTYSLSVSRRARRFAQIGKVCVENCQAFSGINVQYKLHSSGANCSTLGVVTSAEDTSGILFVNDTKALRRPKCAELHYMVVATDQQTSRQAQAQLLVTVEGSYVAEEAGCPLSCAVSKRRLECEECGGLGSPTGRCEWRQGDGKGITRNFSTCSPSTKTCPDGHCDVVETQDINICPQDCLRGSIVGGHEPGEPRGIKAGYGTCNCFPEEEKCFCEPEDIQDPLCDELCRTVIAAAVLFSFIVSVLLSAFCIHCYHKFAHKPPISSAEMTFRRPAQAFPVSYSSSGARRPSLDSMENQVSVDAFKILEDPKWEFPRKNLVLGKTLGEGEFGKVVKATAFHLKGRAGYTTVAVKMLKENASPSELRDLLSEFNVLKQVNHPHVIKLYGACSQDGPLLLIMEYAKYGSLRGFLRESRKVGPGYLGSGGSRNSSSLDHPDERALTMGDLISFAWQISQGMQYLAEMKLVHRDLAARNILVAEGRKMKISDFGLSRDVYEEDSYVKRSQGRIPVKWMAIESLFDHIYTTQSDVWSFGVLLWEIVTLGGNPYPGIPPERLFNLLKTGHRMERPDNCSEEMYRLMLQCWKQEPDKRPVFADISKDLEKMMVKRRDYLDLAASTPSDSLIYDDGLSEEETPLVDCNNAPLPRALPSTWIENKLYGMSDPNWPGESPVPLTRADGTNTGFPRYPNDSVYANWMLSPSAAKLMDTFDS
Sequence of AKT2 (P31751 whole entry): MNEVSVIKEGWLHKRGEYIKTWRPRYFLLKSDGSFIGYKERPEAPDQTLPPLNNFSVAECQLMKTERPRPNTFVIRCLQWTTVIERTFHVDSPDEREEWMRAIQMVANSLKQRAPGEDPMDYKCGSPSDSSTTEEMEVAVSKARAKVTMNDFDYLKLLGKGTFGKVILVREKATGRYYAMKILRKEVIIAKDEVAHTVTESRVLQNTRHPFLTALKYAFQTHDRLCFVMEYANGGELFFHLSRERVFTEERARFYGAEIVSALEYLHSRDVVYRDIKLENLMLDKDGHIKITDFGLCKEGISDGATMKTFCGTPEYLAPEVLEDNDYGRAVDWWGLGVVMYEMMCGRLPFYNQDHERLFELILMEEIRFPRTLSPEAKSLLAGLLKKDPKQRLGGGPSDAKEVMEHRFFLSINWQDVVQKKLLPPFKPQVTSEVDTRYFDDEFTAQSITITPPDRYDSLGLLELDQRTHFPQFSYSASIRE
Sequence of AKT3 (Q9Y243 whole entry): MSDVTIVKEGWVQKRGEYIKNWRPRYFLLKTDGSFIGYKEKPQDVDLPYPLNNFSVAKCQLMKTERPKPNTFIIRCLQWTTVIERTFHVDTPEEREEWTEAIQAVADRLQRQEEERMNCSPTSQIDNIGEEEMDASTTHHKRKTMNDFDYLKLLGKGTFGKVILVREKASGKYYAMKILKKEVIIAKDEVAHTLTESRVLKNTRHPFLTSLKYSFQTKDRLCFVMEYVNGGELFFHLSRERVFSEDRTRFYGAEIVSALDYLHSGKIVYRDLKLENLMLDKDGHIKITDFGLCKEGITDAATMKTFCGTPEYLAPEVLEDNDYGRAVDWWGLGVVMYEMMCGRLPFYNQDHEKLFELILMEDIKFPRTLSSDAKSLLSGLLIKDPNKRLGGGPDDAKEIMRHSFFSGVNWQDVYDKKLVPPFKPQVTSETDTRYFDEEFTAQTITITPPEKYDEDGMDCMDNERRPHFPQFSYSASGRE
Sequence of AKT1 (P31749 whole entry): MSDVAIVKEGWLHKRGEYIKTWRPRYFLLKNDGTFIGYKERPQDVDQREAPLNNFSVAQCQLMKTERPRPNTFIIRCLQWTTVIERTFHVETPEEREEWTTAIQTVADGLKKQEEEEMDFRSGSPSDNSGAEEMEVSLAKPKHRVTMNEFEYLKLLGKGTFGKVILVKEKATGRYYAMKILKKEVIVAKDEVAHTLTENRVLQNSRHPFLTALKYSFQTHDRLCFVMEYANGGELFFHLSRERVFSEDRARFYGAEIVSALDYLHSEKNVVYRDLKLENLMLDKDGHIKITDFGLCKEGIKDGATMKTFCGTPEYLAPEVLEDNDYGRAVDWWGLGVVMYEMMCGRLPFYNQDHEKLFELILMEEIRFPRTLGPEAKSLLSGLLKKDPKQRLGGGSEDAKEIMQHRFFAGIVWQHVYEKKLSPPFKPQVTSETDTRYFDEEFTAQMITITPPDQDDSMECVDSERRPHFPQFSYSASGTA

Regarding `CC(C)NC[C@@H](C(=O)N1CCN(c2ncnc3c2[C@H](C)C[C@H]3O)CC1)c1ccc(Cl)cc1` [GDC-0068, ipatasertib, reference compound], the GR50 with ZR-75-1 cells is given as 229 nM. In test [1] (comparable to 250 nM INY-03-041), the “dose required to observe comparable effects on pPRAS40, pGSK3β, and pS6” value is reported as “up to 1 μM”. For the same molecule, in [2], the “pPRAS40 levels over time” value is given as “less pronounced inhibition of pPRAS40” and the “pPRAS40 levels after washout” value was “rebound of pPRAS40”.

For `C[C@@H]1C[C@@H](O)c2ncnc(N3CCN(C(=O)[C@H](CNCCCCCCCCCCc4cccc5c4CN(C4CCC(=O)NC4=O)C5=O)c4ccc(Cl)cc4)CC3)c21` (stereo partly drawn) [INY-03-041, 3-(4-(10-(((S)-2-(4-chlorophenyl)-3-(4-((5R,7R)-7-hydroxy-5-methyl-6,7-dihydro-5H-cyclopenta[d]pyrimidin-4-yl)piperazin-1-yl)-3-oxopropyl)amino)decyl)-1-oxoisoindolin-2-yl)piperidine-2,6-dione], the IC50 against AKT1 was 2 nM; at AKT2, 6.8 nM; on AKT3 it was 3.5 nM; at RET (V804M), above 10000 nM; against S6K1 [3], 37.3 nM; on PKG1, 33.2 nM. The “time to partial degradation of all AKT isoforms” value in test [4] (MDA-MB-468, 250 nM) is at most 4 h. Besides, the “concentration at which diminished AKT degradation (hook effect) was observed” value in test [4] (MDA-MB-468, 12-hour treatment) is at least 500 nM. In test [5], the “AKT isoform levels after treatment” value was “no detectable levels of all three AKT isoforms”. Further, the “duration of sustained destabilization of all three AKT isoforms” value in test [6] (250 nM, T47D and MDA-MB-468) is given as “at least 96 hours”. Further, the “AKT levels after compound washout” value in [6] (12 hours treatment with 250 nM, then washout) is “no detectable rebound of AKT levels for up to 96 hours”. In the test with MOLT4 cells proteome, the “S6K1 and PKG1 abundance (proteomics)” value is listed as “no downregulation of either kinases was observed”. Besides, the “change in protein abundance (proteomics)” value with MOLT4 cells proteome was “significant downregulation of all three AKT isoforms, as well as RNF166”. Besides, the “S6K1 degradation (immunoblot)” value at S6K1 [7] is listed as “did not induce S6K1 degradation”. Further, the “IKZF1 and IKZF3 degradation (immunoblot)” value in test [8] was “weak IKZF1 and IKZF3 degradation”. Besides, the “concentration at which IKZF1 and IKZF3 degradation was seen” value in test [8] is reported as at least 500 nM. The molecule also showed a GR50 in the test on ZR-75-1 cells of 16 nM. Also, in the test with ZR-75-1 cells, the “fold increased potency compared to GDC-0068 (GR50)” value is 14 fold. Besides, in test [9], the “GR50 comparison” value was “no apparent differences in GR50 values between INY-03-041 and INY-03-112”. In addition, the “concentration that significantly reduced pPRAS40, pGSK3β, and pS6 levels” value in test [1] was 250 nM. In test [2], the “pPRAS40 levels over time” value is on record as “significantly reduced for up to 96 hours”. Besides, the “pPRAS40 levels after washout” value in [2] is reported as “potently suppressed levels of pPRAS40 for up to 96 hours after washout”.

Consider `C[C@@H]1C[C@@H](O)c2ncnc(N3CCN(C(=O)[C@H](CNCCCCCCCCCCc4cccc5c4CN(C4CCC(=O)N(C)C4=O)C5=O)c4ccc(Cl)cc4)CC3)c21` (stereo partly drawn) [INY-03-112, 3-(4-(10-(((S)-2-(4-chlorophenyl)-3-(4-((5R,7R)-7-hydroxy-5-methyl-6,7-dihydro-5H-cyclopenta[d]pyrimidin-4-yl)piperazin-1-yl)-3-oxopropyl)amino)decyl)-1-oxoisoindolin-2-yl)-1-methylpiperidine-2,6-dione], for which, in test [4] (MDA-MB-468, immunoblot), the “AKT isoform degradation” value is “did not induce potent degradation of any AKT isoform”. In the test on ZR-75-1 cells, this molecule yielded a GR50 of 413 nM.

For the molecule `Nc1cccc2c1CN(C1CCC(=O)NC1=O)C2=O` (centres unmarked) [lenalidomide], the “anti-proliferative effects” value in [10] is “did not have strong anti-proliferative effects”.

Source of the values: publication PMC6980747 (Cell chemical biology, 2019).
